Assay results as given in ChEMBL document CHEMBL1136142, “Synthesis, biological evaluation and DNA binding properties of novel bleomycin analogues” (Bioorg Med Chem Lett, 2003).

Tests used:
HeLa = test: In vitro antitumor activity against HeLa cell lines by using MTT assay; format: functional, cell-based; conditions: Homo sapiens
In short: (§1)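 Tetrazolium salt (MTT) read-out of in vitro growth inhibition; the reported value is the concentration producing 50% inhibition (IC50).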

BGC-823 = test: In vitro antitumor activity against BGC-823 cell lines by using MTT assay; format: functional, cell-based; conditions: Homo sapiens; in short: as §1

SMILES | IC50 (HeLa) [µM] | IC50 (BGC-823) [µM]
CCCC(=O)NCCCCNCCCNC(=O)c1csc(-c2csc(CCNC(=O)[C@@H](NC(=O)[C@@H](C)C(O)C(C)NC(=O)[C@@H](NC(=O)c3nc([C@H](CC(N)=O)NCC(N)C(N)=O)nc(N)c3C)[C@@H](O[C@@H]3O[C@@H](CO)[C@@H](O)[C@@H](O)[C@@H]3OC3O[C@H](CO)[C@@H](O)[C@H](OC(N)=O)[C@@H]3O)c3c[nH]cn3)[C@@H](C)O)n2)n1 (some centres undefined) | 13.8 | 2.62
CC(=O)NCCCCNCCCNC(=O)c1csc(-c2csc(CCNC(=O)[C@@H](NC(=O)[C@@H](C)C(O)C(C)NC(=O)[C@@H](NC(=O)c3nc([C@H](CC(N)=O)NCC(N)C(N)=O)nc(N)c3C)[C@@H](O[C@@H]3O[C@@H](CO)[C@@H](O)[C@@H](O)[C@@H]3O[C@H]3O[C@H](CO)[C@@H](O)[C@H](OC(N)=O)[C@@H]3O)c3c[nH]cn3)[C@@H](C)O)n2)n1 (some centres undefined) | 15.3 | 22.1
CCC(=O)NCCCCNCCCNC(=O)c1csc(-c2csc(CCNC(=O)[C@@H](NC(=O)[C@@H](C)C(O)C(C)NC(=O)[C@@H](NC(=O)c3nc([C@H](CC(N)=O)NCC(N)C(N)=O)nc(N)c3C)[C@@H](O[C@@H]3O[C@@H](CO)[C@@H](O)[C@@H](O)[C@@H]3O[C@H]3O[C@H](CO)[C@@H](O)[C@H](OC(N)=O)[C@@H]3O)c3c[nH]cn3)[C@@H](C)O)n2)n1 (some centres undefined) | 14.4 | 6.46
Cc1c(N)nc([C@H](CC(N)=O)NCC(N)C(N)=O)nc1C(=O)N[C@H](C(=O)NC(C)C(O)[C@H](C)C(=O)N[C@H](C(=O)NCCc1nc(-c2nc(C(=O)NCCCNCCCCNC(=O)c3ccccn3)cs2)cs1)[C@@H](C)O)[C@@H](O[C@@H]1O[C@@H](CO)[C@@H](O)[C@@H](O)[C@@H]1O[C@H]1O[C@H](CO)[C@@H](O)[C@H](OC(N)=O)[C@@H]1O)c1c[nH]cn1 (some centres undefined) | 14.8 | 10.8
Cc1c(N)nc([C@H](CC(N)=O)NCC(N)C(N)=O)nc1C(=O)N[C@H](C(=O)NC(C)C(O)[C@H](C)C(=O)N[C@H](C(=O)NCCc1nc(-c2nc(C(=O)NCCCNCCCCNC=O)cs2)cs1)[C@@H](C)O)[C@@H](O[C@@H]1O[C@@H](CO)[C@@H](O)[C@@H](O)[C@@H]1O[C@H]1O[C@H](CO)[C@@H](O)[C@H](OC(N)=O)[C@@H]1O)c1c[nH]cn1 (some centres undefined) | 12.2 | 31
Cc1c(N)nc([C@H](CC(N)=O)NCC(N)C(N)=O)nc1C(=O)N[C@H](C(=O)NC(C)C(O)[C@H](C)C(=O)N[C@H](C(=O)NCCc1nc(-c2nc(C(=O)NCCCNCCCCNC(=O)c3ccccc3)cs2)cs1)[C@@H](C)O)[C@@H](O[C@@H]1O[C@@H](CO)[C@@H](O)[C@@H](O)[C@@H]1O[C@H]1O[C@H](CO)[C@@H](O)[C@H](OC(N)=O)[C@@H]1O)c1c[nH]cn1 (some centres undefined) | 11.7 | 7.46
Cc1c(N)nc([C@H](CC(N)=O)NCC(N)C(N)=O)nc1C(=O)N[C@H](C(=O)NC(C)C(O)[C@H](C)C(=O)N[C@H](C(=O)NCCc1nc(-c2nc(C(=O)NCCC[S+](C)C)cs2)cs1)[C@@H](C)O)[C@@H](O[C@@H]1O[C@@H](CO)[C@@H](O)[C@H](O)[C@@H]1O[C@H]1O[C@H](CO)[C@@H](O)[C@H](OC(N)=O)[C@@H]1O)c1c[nH]cn1 (some centres undefined) | 16.2 | 10.1
